Laboratory results as given in ChEMBL document CHEMBL1123747, “N-methyl derivatives of the 5-HT2 agonist 1-(4-bromo-2,5-dimethoxyphenyl)-2-aminopropane” (J Med Chem, 1987).
Calls of active or inactive are those of the source. No cut-off for these calls is given here.

How the values were obtained:
Rattus norvegicus [1] = species on record: Rattus norvegicus; assay: The number of responses made on the (R)(-)-DOB appropriate level, generation studies was calculated at dose 0.7 mg / kg; format: functional
In short: (§1)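 Male Sprague-Dawley rats (n = 6) were trained on a two-lever operant task for sweetened-milk reward to discriminate 0.2 mg/kg (R)-(-)-DOB-HCl ip from 1.0 mL/kg 0.9% saline, with a VI 15-s schedule and 15-min sessions. Test doses were given ip 15 min before a 2.5-min extinction session, in random order, to groups of 3-6 rats. Read-out was % drug-lever responses; fewer than five total responses counted as disrupted.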

Rattus norvegicus [2] = species on record: Rattus norvegicus; assay: The mean responses per minute during the 2.5 min extinction session in the stimulus-generation studies was calculated at dose 1.1 mg / kg; format: functional
In short: (§2)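 Rats were trained on a two-lever drug-versus-saline discrimination (0.2 mg/kg ip training dose, VI 15-s, food reward). Challenge doses were given ip 15 min before a 2.5-min extinction test, in random order, to groups of 3–6 rats, with at least three training sessions between tests. Response rate is responses per minute over the extinction session.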

Rattus norvegicus [3] = species on record: Rattus norvegicus; assay: The mean responses per minute during the 2.5 min extinction session in the stimulus-generation studies was calculated at dose 0.7 mg / kg; format: functional; in short: as §2
Rattus norvegicus [4] = species on record: Rattus norvegicus; assay: The mean responses per minute during the 2.5 min extinction session in the stimulus-generation studies was calculated at dose 0.4 mg / kg; format: functional; in short: as §2
Rattus norvegicus [5] = species on record: Rattus norvegicus; assay: The number of responses made on the (R)(-)-DOB appropriate level, generation studies was calculated at dose 1.1 mg / kg; format: functional; in short: as §1
Rattus norvegicus [6] = species on record: Rattus norvegicus; assay: The mean responses per minute during the 2.5 min extinction session in the stimulus-generation studies was calculated at dose 0.2 mg / kg; format: functional; in short: as §2
Rattus norvegicus [7] = species on record: Rattus norvegicus; assay: The number of animals responding per number of animals receiving the drug(3/3) in the stimulus-generation studies was calculated at dose 0.2 mg / kg; format: functional
In short: (§3)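 Male Sprague-Dawley rats were trained to discriminate 0.2 mg/kg ip training drug from saline (two levers, VI 15-s, milk reward). Test doses were given ip 15 min pre-session in random order to groups of 3–6. In the 2.5-min extinction session, rats making fewer than five total responses were counted as disrupted. N is animals responding over animals dosed.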

Rattus norvegicus [8] = species on record: Rattus norvegicus; assay: The number of responses made on the (R)(-)-DOB appropriate level, generation studies was calculated at dose 0.2 mg / kg; format: functional; in short: as §1
Rattus norvegicus [9] = species on record: Rattus norvegicus; assay: The number of animals responding per number of animals receiving the drug(3/3) in the stimulus-generation studies was calculated at dose 0.7 mg / kg; format: functional; in short: as §3
Rattus norvegicus [10] = species on record: Rattus norvegicus; assay: The number of animals responding per number of animals receiving the drug(3/4) in the stimulus-generation studies was calculated at dose 0.4 mg / kg; format: functional; in short: as §3
Rattus norvegicus [11] = species on record: Rattus norvegicus; assay: The number of responses made on the (R)(-)-DOB appropriate level, generation studies was calculated at dose 0.4 mg / kg; format: functional; in short: as §1
Rattus norvegicus [12] = species on record: Rattus norvegicus; assay: The number of animals responding per number of animals receiving the drug(4/4) in the stimulus-generation studies was calculated at dose 1.1 mg / kg; format: functional; in short: as §3
Rattus norvegicus [13] = species on record: Rattus norvegicus; assay: The compound was tested for effective dose ( ED 50) against stimulus generation with rats trained to discriminate (R) (-)-DOB from saline.; format: functional
In short: (§4)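 Male Sprague-Dawley rats (n = 6) on a two-lever operant task for sweetened milk, VI 15-s schedule. Trained to discriminate 0.2 mg/kg ip training drug from 1.0 mL/kg 0.9% saline, 15 min pre-session. Test doses were given ip in random order to groups of 3–6, with 15-min pretreatment and a 2.5-min extinction session. ED50 was calculated from dose-response data.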

Rattus norvegicus [14] = species on record: Rattus norvegicus; assay: The compound was tested for effective dose ( ED 50) against stimulus generation with rats trained to discriminate (R) (-)-DOB from saline; format: functional; in short: as §4
Rattus norvegicus [15] = assay: The mean responses per minute during the 2.5 min extinction session in the stimulus-generation studies was calculated at dose 1.2 mg/kg; format: functional; in short: as §2
Rattus norvegicus [16] = assay: The number of animals responding per number of animals receiving the drug (2/6)in the stimulus-generation studies was calculated at dose 1.5 mg/kg; format: functional; in short: as §3
Rattus norvegicus [17] = assay: The number of responses made on the (R)(-)-DOB appropriate lever, generation studies was calculated at dose 1.4 mg/kg; NR means not responding; format: functional, organism-based; parameters: dose 1.4 mg/kg; in short: as §1
Rattus norvegicus [18] = assay: The number of animals responding per number of animals receiving the drug (3/3)in the stimulus-generation studies was calculated at dose 1.0 mg/kg; format: functional; in short: as §3
Rattus norvegicus [19] = assay: The mean responses per minute during the 2.5 min extinction session in the stimulus-generation studies was calculated at dose 1.3 mg/kg; format: functional; in short: as §2
Rattus norvegicus [20] = assay: The number of responses made on the (R)(-)-DOB appropriate lever, generation studies was calculated at dose 1.5 mg/kg; NR means not responding; format: functional, organism-based; parameters: dose 1.5 mg/kg; in short: as §1
Rattus norvegicus [21] = assay: The number of animals responding per number of animals receiving the drug(3/4) in the stimulus-generation studies was calculated at dose 1.2 mg/kg; format: functional; in short: as §3
[22] = target: T1, Serotonin 2 (5-HT2) receptor (Rattus norvegicus, UniProt P30994+P08909+P14842); assay: Affinity towards [3H]- ketanserin-labeled 5-hydroxytryptamine 2 receptor sites in rat cortical homogenates
In short: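 Label was 0.4 nM [3H]ketanserin, with 11 competitor concentrations run in triplicate and nonspecific binding defined by 1 μM cinanserin. Bound ligand was filtered onto glass fibre and counted by scintillation. IC50 came from nonlinear regression; Ki = IC50/(1+[D]/KD).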

Rattus norvegicus [23] = assay: The mean responses per minute during the 2.5 min extinction session in the stimulus-generation studies was calculated at dose 1.0 mg/kg; format: functional; in short: as §2
Rattus norvegicus [24] = assay: The number of responses made on the (R)(-)-DOB appropriate lever, generation studies was calculated at dose 1.2 mg/kg; format: functional; in short: as §1
Rattus norvegicus [25] = assay: The number of animals responding per number of animals receiving the drug (4/4)in the stimulus-generation studies was calculated at dose 0.6 mg/kg; format: functional; in short: as §3
Rattus norvegicus [26] = assay: The mean responses per minute during the 2.5 min extinction session in the stimulus-generation studies was calculated at dose 0.3 mg/kg; format: functional; in short: as §2
Rattus norvegicus [27] = assay: The mean responses per minute during the 2.5 min extinction session in the stimulus-generation studies was calculated at dose 0.6 mg/kg; format: functional; in short: as §2
Rattus norvegicus [28] = assay: The number of animals responding per number of animals receiving the drug(2/6) in the stimulus-generation studies was calculated at dose 1.4 mg/kg; format: functional; in short: as §3
Rattus norvegicus [29] = assay: The number of responses made on the (R)(-)-DOB appropriate lever, generation studies was calculated at dose 1.3 mg/kg; format: functional; in short: as §1
[30] = target: T1, Serotonin 2 (5-HT2) receptor; assay: Affinity towards [3H]- DOB -labeled 5-hydroxytryptamine 2 receptor sites in rat cortical homogenates
Rattus norvegicus [31] = assay: The number of animals responding per number of animals receiving the drug (5/5)in the stimulus-generation studies was calculated at dose 1.3 mg/kg; format: functional; in short: as §3
Rattus norvegicus [32] = assay: The number of responses made on the (R)(-)-DOB appropriate lever, generation studies was calculated at dose 0.3 mg/kg; format: functional; in short: as §1
Rattus norvegicus [33] = assay: The number of animals responding per number of animals receiving the drug (3/3) in the stimulus-generation studies was calculated at dose 0.3 mg/kg; format: functional; in short: as §3
Rattus norvegicus [34] = assay: The number of responses made on the (R)(-)-DOB appropriate lever, generation studies was calculated at dose 1.0 mg/kg; format: functional; in short: as §1
Rattus norvegicus [35] = assay: The number of responses made on the (R)(-)-DOB appropriate lever, generation studies was calculated at dose 0.6 mg/kg; format: functional; in short: as §1

COc1cc(C[C@H](C)N)c(OC)cc1Br
Responding (Rattus norvegicus [1]): 63%
Response rate (Rattus norvegicus [2]): 10.8
Response rate (Rattus norvegicus [3]): 10.8
Response rate (Rattus norvegicus [4]): 10.5
Responding (Rattus norvegicus [5]): 82%
Response rate (Rattus norvegicus [6]): 12
No. of animals responding/animals receiving drug (Rattus norvegicus [7]): 3
Responding (Rattus norvegicus [8]): 3%
No. of animals responding/animals receiving drug (Rattus norvegicus [9]): 3
No. of animals responding/animals receiving drug (Rattus norvegicus [10]): 3
Responding (Rattus norvegicus [11]): 48%
No. of animals responding/animals receiving drug (Rattus norvegicus [12]): 4
ED50 (Rattus norvegicus [13]): 0.56 mg/kg

CNC(C)Cc1cc(OC)c(Br)cc1OC (stereo not given)
ED50 (Rattus norvegicus [14]): 0.82 mg/kg
Response rate (Rattus norvegicus [15]): 13.3
No. of animals responding/animals receiving drug (Rattus norvegicus [16]): 2
Responding (Rattus norvegicus [17]): inactive
No. of animals responding/animals receiving drug (Rattus norvegicus [18]): 3
Response rate (Rattus norvegicus [19]): 8
Responding (Rattus norvegicus [20]): inactive
No. of animals responding/animals receiving drug (Rattus norvegicus [21]): 3
Ki [22]: 0.079 µM
Response rate (Rattus norvegicus [23]): 12
Responding (Rattus norvegicus [24]): 70%
No. of animals responding/animals receiving drug (Rattus norvegicus [25]): 4
Response rate (Rattus norvegicus [26]): 11.6
Response rate (Rattus norvegicus [27]): 13.6
No. of animals responding/animals receiving drug (Rattus norvegicus [28]): 2
Responding (Rattus norvegicus [29]): 82%
Ki [30]: 0.0077 µM
No. of animals responding/animals receiving drug (Rattus norvegicus [31]): 5
Responding (Rattus norvegicus [32]): 12%
No. of animals responding/animals receiving drug (Rattus norvegicus [33]): 3
Responding (Rattus norvegicus [34]): 50%
Responding (Rattus norvegicus [35]): 28%
